Consider nine molecules from ChEMBL document CHEMBL4020843, “Ligand-Based NMR Study of C-X-C Chemokine Receptor Type 4 (CXCR4)-Ligand Interactions on Living Cancer Cells” (J Med Chem, 2018).

Data set [1] has as its target T1, C-X-C chemokine receptor type 4 (Homo sapiens, UniProt P61073). As to the kind of experiment: Binding affinity to CXCR4 in human CCRF-CEM cell membranes assessed as signal to noise ratio in presence of 0.05 mM plerixafor by STD-NMR method. In outline:
(§1)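 Pellet of 20 x 10^6 intact cells (CCRF-CEM, CXCR4-null CHO or CXCR4-stably transfected CHO) resuspended in 450 µL PBS pH 7.4 plus 50 µL 2H2O. Peptide added for STD, WaterLOGSY or trNOESY 1H NMR. Spectra of peptide alone and of cells alone acquired as reference. Competition run by adding plerixafor to the indicated concentration (0.010–0.100 mM in STD). STD/WaterLOGSY read as signal-to-noise ratio.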

For data set [2], the target named is T1, C-X-C chemokine receptor type 4. As to the kind of experiment: Binding affinity to CXCR4 in human CCRF-CEM cell membranes assessed as signal to noise ratio in presence of 0.02 mM plerixafor by STD-NMR method. In short, it runs like this:
as §1

A short description of data set [3]: Stability in human CCRF-CEM cells up to 2 hrs by NMR spectral analysis. The class given is ADME, cell-based.
For data set [4], the target named is T1, C-X-C chemokine receptor type 4. The data set can be described thus: Binding affinity to CXCR4 in human CCRF-CEM cell membranes assessed as signal to noise ratio in presence of 0.01 mM plerixafor by STD-NMR method. In outline: as §1
The target is the same in data set [5]. The data set can be described thus: Binding affinity to CXCR4 in human CCRF-CEM cell membranes assessed as signal to noise ratio in presence of 0.1 mM plerixafor by STD-NMR method. In short, it runs like this:
as §1

For data set [6] the target is unchanged. As to the kind of experiment: Binding affinity to CXCR4 in human CCRF-CEM cell membranes in presence of plerixafor by WaterLOGSY-NMR method. In short, it runs like this:
as §1

The target is the same in data set [7]. The data set can be described thus: Binding affinity to CXCR4 in human CCRF-CEM cell membranes by WaterLOGSY-NMR method. In short, it runs like this:
as §1

Data set [8] deals with Plasma. The data set can be described thus: Drug metabolism in human plasma assessed as [Cys-Arg-Phe-Phe-Cys]-COOH metabolite formation after 15 to 30 mins by ESI-RP-HPLC analysis. The class given is ADME, cell-free. In short, it runs like this:
(§2)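 Peptide in sterile water mixed with 90% human serum and incubated at 37 °C. Aliquots taken at 0, 15, 30, 60 and 120 min, precipitated with ACN/0.1% TFA and centrifuged (12 000 rpm, 15 min, 4 °C). Supernatant analysed by RP-HPLC with a 10–90% ACN (0.1% TFA) gradient over 20 min. Relative peptide level taken from A230 peak integration.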

The nature of data set [9]: Half life in human plasma by HPLC analysis. It counts as ADME, cell-free. In outline:
as §2

Data set [10] addresses T1, C-X-C chemokine receptor type 4. As to the kind of experiment: Binding affinity to CXCR4 in human CCRF-CEM cell membranes assessed as signal to noise ratio by STD-NMR method. In outline: as §1
The species entered for the next data set is Cricetulus griseus. As to the kind of experiment: Binding affinity to CHO cell membranes assessed as signal to noise ratio by STD-NMR method. In short, it runs like this: as §1
For data set [11], the target named is T1, C-X-C chemokine receptor type 4. The data set can be described thus: Antagonist activity at CXCR4 in human CCRF-CEM cells assessed as inhibition of PE-conjugated 12G5 antibody binding. The class given is cell-based. In outline: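 CCRF-CEM cells (5 × 10^5) preincubated 30 min at 37 °C, 5% CO2 with peptide at 0.01, 0.1, 1 and 10 µM in PBS plus 0.2% BSA and 0.1% NaN3. Then labeled 30 min with PE anti-CXCR4 antibody clone 12G5. IC50 taken as concentration reducing 12G5 binding by 50%, reported as mean ± SD.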

The target is the same in data set [12]. The data set can be described thus: Binding affinity to CXCR4 (unknown origin) expressed in CHO cell membranes assessed as signal to noise ratio by STD-NMR method. In outline: as §1
Data set [13] deals with Plasma. As to the kind of experiment: Drug level in human plasma treated with (4R,7S,10S,13S,16R)-16-((S)-2-((S)-2-amino-5-guanidinopentanamido)propanam(4R,7S,10S,13S,16R)-16-((S)-2-((S)-2-amino-5-guanidinopentanamido)propanamido)-7,10-dibenzyl-13-(3-guanidinopropyl)-6,9,12,15-tetraoxo-1,2-dithia-5,8,11,14-tetraazacycloheptadecane-4-carboxylic acid after 15 to 30 mins by ESI-RP-HPLC analysis. The class given is ADME, cell-free. In short, it runs like this: as §2

Data set [14] can be described thus: Stability in human CCRF-CEM cells up to 6 hrs by NMR spectral analysis. It counts as ADME, cell-based.
In data set [15] the test system is Plasma. As to the kind of experiment: Stability in human plasma up to 120 mins by ESI-RP-HPLC analysis. Conditions: 2 h. The class given is ADME, cell-free. In outline: as §2

The source made the active and inactive calls. No cut-off for these calls is given here. Residues, ends and D or L forms follow the SMILES beside them.

T1 sequence (P61073 whole entry): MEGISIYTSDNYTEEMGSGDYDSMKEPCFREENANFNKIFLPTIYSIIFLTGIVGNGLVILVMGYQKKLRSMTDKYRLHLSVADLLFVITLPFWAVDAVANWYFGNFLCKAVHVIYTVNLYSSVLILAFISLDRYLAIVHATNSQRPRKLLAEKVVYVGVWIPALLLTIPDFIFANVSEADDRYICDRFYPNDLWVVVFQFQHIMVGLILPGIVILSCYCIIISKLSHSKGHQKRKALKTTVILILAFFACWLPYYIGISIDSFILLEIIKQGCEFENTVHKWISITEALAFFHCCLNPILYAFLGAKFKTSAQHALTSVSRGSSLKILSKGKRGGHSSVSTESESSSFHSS

Regarding `C[C@H](NC(=O)[C@@H](N)CCCNC(=N)N)C(=O)N[C@H]1CSSC[C@@H](C(=O)O)NC(=O)[C@H](Cc2ccccc2)NC(=O)[C@H](Cc2ccccc2)NC(=O)[C@H](CCCNC(=N)N)NC1=O`, the Ratio was found to be 6.1 in data set [1]; 6.3 in [2]; 7.2 in [4]; 5.9 in [5]; 13.3 in data set [10]. For the same molecule, the Stability entry in data set [3] was “Unstable”. Besides, the outcome in [6] was inactive. For the same molecule, the outcome in data set [7] was Active. Further, in the data set with Plasma [8], the Drug metabolism entry is recorded as “Metabolite_Detected”. This molecule displayed a half-life in data set [9] of 22 min.

Turning to `C[C@H](NC(=O)[C@H](N)CCCNC(=N)N)C(=O)N[C@H]1CSSC[C@@H](C(=O)O)NC(=O)[C@H](Cc2ccccc2)NC(=O)[C@H](Cc2ccccc2)NC(=O)[C@H](CCCNC(=N)N)NC1=O`, the Ratio in the data set listed under Cricetulus griseus was 8.2; in data set [12] it was 9.6. The IC50 in data set [11] was over 10 µM.

On to `N=C(N)NCCC[C@@H]1NC(=O)[C@@H](N)CSSC[C@@H](C(=O)O)NC(=O)[C@H](Cc2ccccc2)NC(=O)[C@H](Cc2ccccc2)NC1=O` (HELM PEPTIDE1{C.R.F.F.C}$PEPTIDE1,PEPTIDE1,1:R3-5:R3$$$V2.0), for which the Drug metabolism entry with Plasma [13] is recorded as “Metabolite_Detected”.

For the molecule `C[C@@H]1NC(=O)[C@H](Cc2ccccc2)NC(=O)[C@@H](NC(=O)[C@H](CCCNC(=N)N)NC(=O)[C@@H](N)Cc2ccccc2)CSSC[C@@H](C(=O)O)NC(=O)[C@H](CCCNC(=N)N)NC1=O` (HELM PEPTIDE1{F.R.C.F.A.R.C}$PEPTIDE1,PEPTIDE1,3:R3-7:R3$$$V2.0), the Ratio in the data set filed under Cricetulus griseus was 11.7; in data set [12], 10.2. Further, in data set [11], the IC50 is over 10 µM.

Consider `C[C@H](NC(=O)C1CCN(C(=N)N)CC1)C(=O)N[C@H]1CSSC[C@@H](C(=O)O)NC(=O)[C@H](Cc2ccccc2)NC(=O)[C@H](Cc2ccccc2)NC(=O)[C@H](CCCNC(=N)N)NC1=O` (HELM PEPTIDE1{[N=C(N)N1CCC(C(=O)[*:2])CC1].A.C.R.F.F.C}$PEPTIDE1,PEPTIDE1,3:R3-7:R3$$$V2.0), for which the IC50 in [11] is over 10 µM.

As to `C[C@H](NC(=O)CCCNC(=N)N)C(=O)N[C@H]1CSSC[C@@H](C(=O)O)NC(=O)[C@H](Cc2ccccc2)NC(=O)[C@H](Cc2ccccc2)NC(=O)[C@H](CCCNC(=N)N)NC1=O` (HELM PEPTIDE1{[N=C(N)NCCCC(=O)[*:2]].A.C.R.F.F.C}$PEPTIDE1,PEPTIDE1,3:R3-7:R3$$$V2.0), the IC50 in data set [11] was over 10 µM.

Take `C[C@H](NC(=O)c1ccc(NC(=N)N)cc1)C(=O)N[C@H]1CSSC[C@@H](C(=O)O)NC(=O)[C@H](Cc2ccccc2)NC(=O)[C@H](Cc2ccccc2)NC(=O)[C@H](CCCNC(=N)N)NC1=O` (HELM PEPTIDE1{[N=C(N)Nc1ccc(C(=O)[*:2])cc1].A.C.R.F.F.C}$PEPTIDE1,PEPTIDE1,3:R3-7:R3$$$V2.0): in data set [11], the IC50 was over 10 µM.

With `C[C@H](NC(=O)c1cccc(NC(=N)N)c1)C(=O)N[C@H]1CSSC[C@@H](C(=O)O)NC(=O)[C@H](Cc2ccccc2)NC(=O)[C@H](Cc2ccccc2)NC(=O)[C@H](CCCNC(=N)N)NC1=O` (HELM PEPTIDE1{[N=C(N)Nc1cccc(C(=O)[*:2])c1].A.C.R.F.F.C}$PEPTIDE1,PEPTIDE1,3:R3-7:R3$$$V2.0), the Ratio is 12.5 in the data set filed under Cricetulus griseus, 35.9 in data set [12] and 10 in data set [10]. Moreover, the Stability entry (in data set [14]; in the data set with Plasma [15]) was “Stable” throughout. In addition, the IC50 in data set [11] came out at 3.2 µM. Moreover, the half-life in [9] was over 120 min.

As for `CC(=O)N[C@@H](CCCNC(=N)N)C(=O)N[C@@H](C)C(=O)N[C@H]1CSSC[C@@H](C(=O)O)NC(=O)[C@H](Cc2ccccc2)NC(=O)[C@H](Cc2ccccc2)NC(=O)[C@H](CCCNC(=N)N)NC1=O` (HELM PEPTIDE1{[ac].R.A.C.R.F.F.C}$PEPTIDE1,PEPTIDE1,4:R3-8:R3$$$V2.0), the result in data set [7] was Active.
